Most compounds without a hit are left out; they make up all but 3.3% or so of the library.
Jurkat viability: cytotoxic compounds reducing Jurkat cell viability; Jurkat E6.1 viability, ATP luminescence, 48 h; inhibition, % at 4 µM; 56,000 tested, 1.2% active; AID 463;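 active means inhibition above the mean inhibition of all tested compounds plus 3 SD, cut at about 28% in these data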
5HT1E ag: 5-HT1E (human) receptor agonism; CHO 5-HT1E Ga15 NFAT-bla reporter, FRET; 0% DMSO wells, 100% control agonist wells; AID 574; activation, % at 6 µM; 65,000 tested, 0.69% active;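 active means activation above a set limit, the screen-wide mean activation plus 3 SD, cut at about 8.5% in these data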;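 further: 100% = positive control agonist at 1 µM giving full maximal response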
Target sequence (P28566 whole entry, looked up): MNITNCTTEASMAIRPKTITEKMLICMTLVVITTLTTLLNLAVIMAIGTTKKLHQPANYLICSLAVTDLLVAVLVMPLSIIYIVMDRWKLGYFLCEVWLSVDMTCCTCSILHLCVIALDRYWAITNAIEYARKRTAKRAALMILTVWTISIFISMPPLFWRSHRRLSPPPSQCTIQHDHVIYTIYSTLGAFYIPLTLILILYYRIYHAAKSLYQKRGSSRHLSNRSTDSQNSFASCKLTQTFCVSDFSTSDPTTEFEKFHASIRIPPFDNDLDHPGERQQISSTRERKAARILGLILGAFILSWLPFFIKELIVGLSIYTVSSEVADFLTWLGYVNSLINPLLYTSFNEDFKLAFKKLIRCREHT
5-HT1A blocker: blocks the human serotonin 5-HT1a receptor; inhibition, % at 10 µM; AID 612; CHO 5-HT1a Ga15 NFAT-bla reporter, antagonist mode; P08908; 62,000 tested, 0.68% active;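 active means inhibition above the mean of all tested compounds plus 3 SD, cut at about 43% in these data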;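 further: receptor stimulated by 5-CT agonist at 100 nM near EC80; beta-lactamase reporter measured by ratiometric fluorescence of a cleavable substrate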
HEK293 NFkB inh: lowers PMA/ionomycin-induced NF-kB signal in HEK293 cells | AID 465 | 62,000 tested, 0.21% active | inhibition, % at 3 µM | HEK-293 NF-kB luciferase reporter, luminescence;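 active means inhibition above the mean of all tested compounds plus 3 SD, cut at about 40% in these data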;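 further: 0% = stimulated DMSO wells and 100% = 10 µM reference inhibitor 5653914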
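System: NF-kB luciferase reporter HEK-293 cells | Replication: Single test | Control set: DMSO vs reference inhibitor | Evaluation: % inhibition | Schedule: 1 h pretreatment, 16 h stimulation, 37 °C | Probe or stimulus: PMA with ionomycin | Compound dosing: One dose, 3 µM | Detection: Luciferase luminescence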
HTR1E antagonist: blocks the human 5-HT1E serotonin receptor. P28566. CHO 5-HT1E Ga15 NFAT-bla reporter, FRET, antagonist. inhibition, % at 6 µM. 65,000 tested, 0.99% active;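 active means inhibition above a set limit, the mean inhibition across every tested compound plus 3 SD, cut at about 29% in these data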;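 further: signal is the 460 over 535 nm emission ratio of beta-lactamase substrate; 0% = agonist plus DMSO wells and 100% = wells without agonist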
HTR1A agonist: 5-HT1a (human) receptor agonism; activation, % at 10 µM; 65,000 tested, 0.56% active; AID 567; P08908; CHO 5-HT1a Ga15 NFAT-bla reporter, FRET ratio; 0% basal, 100% maximal reference agonist;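 active means activation above the screen-wide mean activation plus 3 SD, cut at about 19% in these data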;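 further: 0% = DMSO wells and 100% = 5-CT at EC100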
The depositor's hits bear a star; nt = no result given.

SMILES	Jurkat viability	5HT1E ag	5-HT1A blocker	HEK293 NFkB inh	HTR1E antagonist	HTR1A agonist
Cc1ccc(C)c(N2CCN(Cc3nnnn3C3CCCCC3)CC2)c1	-4	42*	26	9	-9	2
CCN1C(=O)N(C)C(N(O)C(=O)NC)C1(C)C (centres undefined)	0	-1	-17	20	-12	0
N#Cc1cc2c(=O)n3ccccc3nc2n(Cc2cccnc2)c1=N	nt	-1	7	-1	-1	-1
COc1ccccc1S(=O)Cc1ccc(C(=O)NCCc2ccc(Cl)cc2)o1 (centres undefined)	-5	1	10	19	1	0
O=C(COc1ccccc1)Nc1nn[nH]n1	-5	0	-5	14	-12	-3
COc1cc(OC)cc(-c2cc3nc(C)c(CCC(=O)NC(C)CCc4ccco4)c(C)n3n2)c1 (centres undefined)	7	0	18	14	9	-2
CSc1ccccc1N=CC1=C(O)CC(C)(C)CC1=O	8	-2	74*	7	72*	-4
COc1ccc(CNc2nc(-c3cccnc3)nn2C(=O)c2cccs2)cc1	-5	0	36	15	31*	0
C=CCNc1nc2c(c(=O)n(C)c(=O)n2C)n1CCCCCC	82*	0	8	19	9	5
CC1=NC(C(F)(F)F)(C(F)(F)F)C2=C(CC(C)(C)CC2=O)N1Cc1ccco1	-4	-1	10	12	0	2
COC(=O)c1cc(-c2c(C)oc3cc(O)ccc3c2=O)c(C)o1	-7	0	0	8	1	51*
Cn1nnc(-c2ccc(OCc3ccccc3F)cc2)n1	10	13*	-12	-40	4	-2
COc1ccc(C2CC(=O)C(C=NCCN3CCOCC3)=C(O)C2)cc1 (centres undefined)	nt	0	nt	nt	-6	2
Cc1cccc(-c2nnc3n2N=C(c2ccccc2Br)CS3)c1	12	2	16	-4	31*	-5
C=CCN(C(=O)Cn1c(C(=O)OC)cc2oc(C)cc21)c1ccccc1	6	-1	11	8	-1	1
Cc1cc(C)c(NC(=O)c2cc3c(nc4sccn43)s2)c(C)c1	-6	0	23	4	29*	0
O=C(Nc1ccccc1NC(=O)c1c(F)c(F)c(F)c(F)c1F)c1c(F)c(F)c(F)c(F)c1F	-3	1	27	14	30*	2
CC1(c2ccc(Cl)cc2)NC(=O)N(CC(=O)N2CCCC2)C1=O (centres undefined)	-2	1	0	13	-3	-1
CN(C(=O)c1ccc(NC(=O)c2cnccn2)cc1)C1CCCCC1	nt	-1	-2	2	5	0
COCCn1nnnc1CN(CCc1ccccc1)Cc1cc2ccc(C)cc2[nH]c1=O	-6	0	20	0	-1	1
CCCCN(CC)S(=O)(=O)c1ccc(C(=O)Nc2nnc(CSC)o2)cc1	88*	0	8	10	-6	-1
O=C(Nc1ccc2c(c1)CCC2)C1CCN(c2c3c(nc4ncnn24)CCC3)CC1	44*	2	-1	22	-1	1
Cc1n[nH]c(C)c1S(=O)(=O)Nc1ccc2c(c1)OCCO2	2	-1	0	18	-3	-1
COc1ccc2nc(NC(=O)C(NS(=O)(=O)c3cccs3)C(C)C)sc2c1 (centres undefined)	-4	0	13	-7	4	-3
OC(COc1c(F)cc(Br)cc1F)CN1CCN(c2ccc(F)cc2)CC1 (centres undefined)	-3	2	63*	1	-7	9
SMILES	Jurkat viability	5HT1E ag	5-HT1A blocker	HEK293 NFkB inh	HTR1E antagonist	HTR1A agonist
COc1ccc(S(=O)(=O)N2CCOCC2)cc1C(=O)Nc1cc(C)on1	-6	1	4	8	0	-3
Cc1onc(-c2ccccc2)c1C(=O)Nc1sc2c(c1C(N)=O)CCC2	nt	0	-12	14	-4	4
COc1cc2c(cc1OC)CN(S(C)(=O)=O)CC2	-6	0	4	4	12	-1
O=C(NCCCN1CCCC1=O)c1cccc(N2CCCC2=O)c1	-1	-1	3	14	9	-2
O=c1c2c3n(c(=O)nc2[nH]n1-c1ccccc1)CCCCC3	-7	1	2	14	-9	-1
CCn1c(COc2cccc3ccccc23)nnc1SCC(N)=O	-1	1	-6	8	-4	0
CCCn1c(=O)c(C(=O)Nc2nnc(CC)s2)c(O)c2ccccc21	8	0	16	20	7	-2
CCN(CC)C(=O)C(C)N(C#N)c1nc(NC(C)C)nc(NC(C)C)n1 (centres undefined)	nt	-1	-2	10	3	1
CC(C)Cn1c(N)c(C(=O)CSc2ccc3c(c2)OCCO3)c(=O)n(C)c1=O	36*	1	17	38	8	1
COc1ccc(S(=O)(=O)Nc2ccc(S(=O)(=O)Nc3nc(C)cc(C)n3)cc2)cc1OC	-3	0	0	18	-5	-2
COc1ccc(Cl)cc1NC(=O)COc1cccc(-n2cnnn2)c1	7	35*	-8	12	-3	1
CCOc1ccccc1CN(Cc1ccco1)S(=O)(=O)c1ccc(-n2cnnn2)c(OC)c1	67*	0	54*	22	17	-3
Cc1c(C(=O)O)c(-c2ccccc2)nn1-c1ccccc1	-1	0	-2	14	-2	0
O=c1oc2ccccc2cc1NCc1ccccc1O	41*	1	1	15	1	1
COc1ccc(N2C(=O)CC(Sc3nnc(-c4ccccc4)o3)C2=O)cc1 (centres undefined)	-1	0	47*	6	-5	-3
Cc1nc2ccccc2c2oc(C(=O)NCc3ccc4c(c3)OCO4)cc12	13	-1	-3	2	16	-2
CCOC(=O)c1oc2ccccc2c1CSc1nnnn1-c1ccc(C)cc1	1	0	32	17	-1	-5
COc1cccc(-c2nnc3n2N=C(c2cc(OC)ccc2OC)CS3)c1	nt	-1	12	17	44*	1
COc1ccccc1-c1cc(C(=O)Nc2ccccc2SC)no1	-6	0	-1	4	0	-3
COc1ccc(S(=O)(=O)Nc2cc(Cl)ccc2OC)cc1	76*	0	19	28	30*	-2
O=S(=O)(c1ccccc1)N1CCN(c2nnnn2-c2ccccc2)CC1	nt	0	-5	6	4	-2
CCOC(=O)c1c(C)[nH]c(C(=O)OC/C(O)=C(\C#N)c2nc3ccccc3[nH]2)c1C	-3	3	6	-3	49*	0
O=C(c1cc2c(=O)oc3ccccc3c2s1)N1CCN(c2ccccn2)CC1	nt	0	-16	4	-2	0

Compound activity as filed in PubChem BioAssay.
